Assay results as given in ChEMBL document CHEMBL1166003, “Triterpene glycosides from Curculigo orchioides and their cytotoxic activity” (J Nat Prod, 2010).
Calls of active or inactive are those of the source. The calls are words filed in the database; no cut-off is given here.

Legend:
HL-60 [1] = assay: Cytotoxicity against human HL60 cells at 20 uM after 72 hrs by MTT assay; type: functional, cell-based
SK-OV-3 = assay: Growth inhibition of human SKOV3 cells after 48 hrs by SRB assay; type: functional; conditions: SK-OV-3, 48 h
Procedure, shortened: (§1)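 Part of a 39-line human cancer cell panel, run by a modified NCI method. Cells were plated at suitable density in RPMI 1640 with 5% FBS and left to attach overnight before compound addition. Read-out was GI50.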

LOX IMVI = assay: Growth inhibition of human LOXIMVI cells after 48 hrs by SRB assay; type: functional; procedure, shortened: as §1
[2] = Growth inhibition of human HBC5 cells after 48 hrs by SRB assay; type: functional; conditions: HBC5, 48 h; procedure, shortened: as §1
St-4 = assay: Growth inhibition of human St-4 cells after 48 hrs by SRB assay; type: functional; conditions: St-4, 48 h; procedure, shortened: as §1
PC-3 = assay: Growth inhibition of human PC3 cells after 48 hrs by SRB assay; type: functional; conditions: PC-3, 48 h; procedure, shortened: as §1
OVCAR-4 = assay: Growth inhibition of human OVCAR4 cells after 48 hrs by SRB assay; type: functional; conditions: OVCAR-4, 48 h; procedure, shortened: as §1
DMS-273 = assay: Growth inhibition of human DMS273 cells after 48 hrs by SRB assay; type: functional; conditions: DMS-273, 48 h; procedure, shortened: as §1
MKN-28 = assay: Growth inhibition of human MKN28 cells after 48 hrs by SRB assay; type: functional; conditions: MKN-28, 48 h; procedure, shortened: as §1
NCI-H522 = assay: Growth inhibition of human NCI-H522 cells after 48 hrs by SRB assay; type: functional; conditions: NCI-H522, 48 h; procedure, shortened: as §1
MKN-7 = assay: Growth inhibition of human MKN7 cells after 48 hrs by SRB assay; type: functional; conditions: MKN-7, 48 h; procedure, shortened: as §1
[3] = Growth inhibition of human RXF631L cells after 48 hrs by SRB assay; type: functional; conditions: RXF 631, 48 h; procedure, shortened: as §1
MKN-45 = assay: Growth inhibition of human MKN45 cells after 48 hrs by SRB assay; type: functional; conditions: MKN-45, 48 h; procedure, shortened: as §1
MDA-MB-231 = assay: Growth inhibition of human MDA-MB-231 cells after 48 hrs by SRB assay; type: functional; conditions: MDA-MB-231, 48 h; procedure, shortened: as §1
HCT-116 = assay: Growth inhibition of human HCT116 cells after 48 hrs by SRB assay; type: functional; conditions: HCT-116, 48 h; procedure, shortened: as §1
[4] = Growth inhibition of human HBC4 cells after 48 hrs by SRB assay; type: functional; conditions: HBC4, 48 h; procedure, shortened: as §1
NCI-H23 = assay: Growth inhibition of human NCI-H23 cells after 48 hrs by SRB assay; type: functional; conditions: NCI-H23, 48 h; procedure, shortened: as §1
HCT-15 = assay: Growth inhibition of human HCT15 cells after 48 hrs by SRB assay; type: functional; conditions: HCT-15, 48 h; procedure, shortened: as §1
MKN-74 = assay: Growth inhibition of human MKN74 cells after 48 hrs by SRB assay; type: functional; conditions: MKN-74, 48 h; procedure, shortened: as §1
SF-539 = assay: Growth inhibition of human SF539 cells after 48 hrs by SRB assay; type: functional; conditions: SF-539, 48 h; procedure, shortened: as §1
SF-295 = assay: Growth inhibition of human SF295 cells after 48 hrs by SRB assay; type: functional; conditions: SF-295, 48 h; procedure, shortened: as §1
HCC 2998 = assay: Growth inhibition of human HCC2998 cells after 48 hrs by SRB assay; type: functional; conditions: HCC 2998, 48 h; procedure, shortened: as §1
NCI-H226 = assay: Growth inhibition of human NCI-H226 cells after 48 hrs by SRB assay; type: functional; conditions: NCI-H226, 48 h; procedure, shortened: as §1
OVCAR-3 = assay: Growth inhibition of human OVCAR-3 cells after 48 hrs by SRB assay; type: functional; conditions: OVCAR-3, 48 h; procedure, shortened: as §1
NCI-H460 = assay: Growth inhibition of human NCI-H460 cells after 48 hrs by SRB assay; type: functional; conditions: NCI-H460, 48 h; procedure, shortened: as §1
[5] = Growth inhibition of human BSY1 cells after 48 hrs by SRB assay; type: functional; conditions: BSY-1, 48 h; procedure, shortened: as §1
OVCAR-8 = assay: Growth inhibition of human OVCAR8 cells after 48 hrs by SRB assay; type: functional; conditions: OVCAR-8, 48 h; procedure, shortened: as §1
MCF7 = assay: Growth inhibition of human MCF7 cells after 48 hrs by SRB assay; type: functional; conditions: MCF7, 48 h; procedure, shortened: as §1
KM12 = assay: Growth inhibition of human KM12 cells after 48 hrs by SRB assay; type: functional; conditions: KM12, 48 h; procedure, shortened: as §1
HL-60 [6] = assay: Cytotoxicity against human HL60 cells after 72 hrs by MTT assay; type: functional, cell-based; conditions: HL-60, 72 h
Procedure, shortened: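 HL-60 (JCRB 0085) kept in RPMI 1640 with 10% heat-inactivated FBS, penicillin/streptomycin, 37 °C, 5% CO2. Seeded at 4 × 10^4 cells/mL, preincubated 24 h, then dosed from EtOH-H2O (1:1) to final 0.01-20 µg/mL; vehicle-only controls. After 72 h, modified MTT read-out: MTT 4 h, centrifugation, formazan dissolved in DMSO, A550. Triplicate; IC50 taken as 50% reduction of viable cells.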

OVCAR-5 = assay: Growth inhibition of human OVCAR5 cells after 48 hrs by SRB assay; type: functional; conditions: OVCAR-5, 48 h; procedure, shortened: as §1
DU-145 = assay: Growth inhibition of human DU145 cells after 48 hrs by SRB assay; type: functional; conditions: DU-145, 48 h; procedure, shortened: as §1
HT-29 = assay: Growth inhibition of human HT-29 cells after 48 hrs by SRB assay; type: functional; conditions: HT-29, 48 h; procedure, shortened: as §1
[7] = Growth inhibition of human MKN1 cells after 48 hrs by SRB assay; type: functional; conditions: MKN-1, 48 h; procedure, shortened: as §1
SF-268 = assay: Growth inhibition of human SF268 cells after 48 hrs by SRB assay; type: functional; conditions: SF-268, 48 h; procedure, shortened: as §1
ACHN = assay: Growth inhibition of human ACHN cells after 48 hrs by SRB assay; type: functional; procedure, shortened: as §1
SNB-75 = assay: Growth inhibition of human SNB75 cells after 48 hrs by SRB assay; type: functional; conditions: SNB-75, 48 h; procedure, shortened: as §1
SNB-78 = assay: Growth inhibition of human SNB78 cells after 48 hrs by SRB assay; type: functional; conditions: SNB-78, 48 h; procedure, shortened: as §1
U-251 = assay: Growth inhibition of human U251 cells after 48 hrs by SRB assay; type: functional; conditions: U-251, 48 h; procedure, shortened: as §1
DMS-114 = assay: Growth inhibition of human DMS114 cells after 48 hrs by SRB assay; type: functional; conditions: DMS-114, 48 h; procedure, shortened: as §1
A549 = assay: Growth inhibition of human A549 cells after 48 hrs by SRB assay; type: functional; conditions: A549, 48 h; procedure, shortened: as §1

CC(C)C(=O)CC[C@@H](C)[C@H]1[C@@H](O)C[C@@]2(C)[C@@H]3CC[C@H]4C(C)(C)[C@@H](O[C@@H]5O[C@H](CO)[C@@H](O)[C@H](O)[C@H]5O[C@@H]5O[C@H](CO)[C@@H](O)[C@H](O[C@@H]6O[C@H](CO)[C@@H](O)[C@H](O)[C@H]6O)[C@H]5O)CC[C@@]45C[C@@]35C[C@H](O)[C@]12C
inhibition (HL-60 [1]): inactive

CC(C)C(=O)CC[C@@H](C)[C@H]1[C@@H](O)C[C@@]2(C)[C@@H]3CC[C@H]4C(C)(C)[C@@H](O)CC[C@@]45C[C@@]35C[C@H](O)[C@]12C
GI50 (SK-OV-3): 4790 nM
GI50 (LOX IMVI): 1550 nM
GI50 [2]: 2880 nM
GI50 (St-4): 2750 nM
GI50 (PC-3): 14800 nM
GI50 (OVCAR-4): 2400 nM
GI50 (DMS-273): 2090 nM
GI50 (MKN-28): 2040 nM
GI50 (NCI-H522): 2880 nM
GI50 (MKN-7): 1910 nM
GI50 [3]: 1780 nM
GI50 (MKN-45): 64600 nM
GI50 (MDA-MB-231): 2000 nM
GI50 (HCT-116): 2400 nM
GI50 [4]: 3160 nM
GI50 (NCI-H23): 3090 nM
GI50 (HCT-15): 3470 nM
GI50 (MKN-74): 2190 nM
GI50 (SF-539): 2140 nM
GI50 (SF-295): 2090 nM
GI50 (HCC 2998): 16600 nM
GI50 (NCI-H226): 2750 nM
GI50 (OVCAR-3): 3240 nM
GI50 (NCI-H460): 2240 nM
GI50 [5]: 1950 nM
GI50 (OVCAR-8): 1550 nM
GI50 (MCF7): 3800 nM
GI50 (KM12): 6170 nM
IC50 (HL-60 [6]): 1800 nM
GI50 (OVCAR-5): 4790 nM
GI50 (DU-145): 2090 nM
GI50 (HT-29): 3310 nM
GI50 [7]: 2570 nM
GI50 (SF-268): 1380 nM
GI50 (ACHN): 2000 nM
GI50 (SNB-75): 3800 nM
GI50 (SNB-78): 5010 nM
GI50 (U-251): 2190 nM
GI50 (DMS-114): 1780 nM
GI50 (A549): 2690 nM

CC(C)C(=O)CC[C@@H](C)[C@H]1[C@@H](O)C[C@@]2(C)[C@@H]3CC[C@H]4C(C)(C)[C@@H](O[C@@H]5O[C@H](CO)[C@@H](O)[C@H](O)[C@H]5O[C@@H]5O[C@H](CO)[C@@H](O)[C@H](O)[C@H]5O)CC[C@@]45C[C@@]35C[C@H](O)[C@]12C
inhibition (HL-60 [1]): inactive

CC(C)C(=O)CC[C@@H](C)[C@H]1[C@@H](O)C[C@@]2(C)[C@@H]3CC[C@H]4C(C)(C)[C@@H](O[C@@H]5O[C@H](CO)[C@@H](O)[C@H](O)[C@H]5O)CC[C@@]45C[C@@]35C[C@H](O)[C@]12C
IC50 (HL-60 [6]): 9000 nM

CC(C)C(=O)CC[C@@H](C)[C@H]1[C@@H](O)C[C@@]2(C)[C@@H]3CC[C@H]4C(C)(C)[C@@H](O[C@@H]5O[C@H](CO[C@@H]6O[C@H](CO)[C@@H](O)[C@H](O)[C@H]6O)[C@@H](O)[C@H](O)[C@H]5O)CC[C@@]45C[C@@]35C[C@H](O)[C@]12C
inhibition (HL-60 [1]): inactive

CC(C)C(=O)CC[C@@H](C)[C@H]1[C@@H](O)C[C@@]2(C)[C@@H]3CC[C@H]4C(C)(C)[C@@H](O[C@@H]5O[C@H](CO)[C@@H](O)[C@H](O)[C@H]5O[C@@H]5O[C@@H](C)[C@H](O)[C@@H](O[C@@H]6O[C@H](CO)[C@@H](O)[C@H](O)[C@H]6O)[C@H]5O)CC[C@@]45C[C@@]35C[C@H](O)[C@]12C
inhibition (HL-60 [1]): inactive

CC(C)C(=O)CC[C@@H](C)[C@H]1[C@@H](O)C[C@@]2(C)[C@@H]3CC[C@H]4C(C)(C)[C@@H](O[C@@H]5O[C@H](CO)[C@@H](O)[C@H](O)[C@H]5O[C@@H]5O[C@@H](C)[C@H](O)[C@@H](O)[C@H]5O)CC[C@@]45C[C@@]35C[C@H](O)[C@]12C
inhibition (HL-60 [1]): inactive
